Laboratory results published in ChEMBL document CHEMBL1828498, “Identification and characterization of a novel integrin-linked kinase inhibitor” (J Med Chem, 2011).
pIC50: −log10 of the molar value. Active and inactive are the calls of the source. Unless noted, the calls are words filed in the database; no cut-off is given here.

Tests used:
PC-3 [1] = assay: Induction of apoptosis in human PC3 cells assessed as early apoptotic cells at 4 uM by annexin V/PI staining (reference value: 5.6%); assay type: functional
SK-BR-3 [2] = assay: Reduction in YB-1 mRNA expression in human SKBR3 cells after 24 hrs by RT-PCR analysis; assay type: functional, cell-based
Method in brief: (§1)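 PC-3, PC-3/CA-ILK, SKBR3 and SKBR3/CA-ILK cells treated 24 h in 5% FBS medium; total RNA from 1 × 10^6 cells by Trizol, 1 μg reverse-transcribed, then PCR with gene-specific primers and β-actin reference.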

[3] = system: 3-phosphoinositide dependent protein kinase-2, PDK2; assay: Inhibition of PDK2 in human PC3 cells assessed as Akt Ser-473 dephosphorylation by Western blot analysis; assay type: functional, cell-based; conditions: PC-3
Method in brief: (§2)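 Cells exposed 24 h in 5% FBS medium, final DMSO 0.1%; lysed in 1% SDS/10 mM EDTA/50 mM Tris pH 8.1, equal protein on SDS-PAGE, nitrocellulose, primary antibody 1:1000 at 4°C for 2 h, HRP secondary 1:5000, ECL detection; blots representative of three independent experiments.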

[4] = molecular target: Inhibitor of nuclear factor kappa-B kinase subunit beta (Homo sapiens) (UniProt O14920); assay: Inhibition of IKK-beta at 5 uM assessed as remaining activity
Method in brief: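 Panel of 20 recombinant kinases, profiled by a commercial vendor.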

PC-3 [5] = assay: Cytotoxicity against human PC3 cells expressing Atg5 siRNA assessed as cell viability by MTT assay; assay type: functional, cell-based
Method in brief: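 PC-3 cells electroporated with Atg5 siRNA (or control siRNA) and used 48 h after transfection. Treated 24 h in 5% FBS medium, 0.1% DMSO. Viability by MTT, 1 h at 37°C, absorbance 570 nm. Mean ± SD, n = 6.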

[6] = molecular target: Rapamycin-insensitive companion of mTOR (Homo sapiens) (UniProt Q6R327); assay: Inhibition of mTORC2 in human MDA-MB-231 cells assessed as PKCalpha phosphorylation by Western blot analysis; assay type: cell-based; method in brief: as §2
[7] = molecular target: T1, 3-phosphoinositide-dependent protein kinase 1 (Homo sapiens) (UniProt O15530); assay: Inhibition of PDK2 in human PC3 cells assessed as Akt Thr-308 dephosphorylation by Western blot analysis; assay type: functional, cell-based; conditions: PC-3; method in brief: as §2
T1 sequence (whole entry): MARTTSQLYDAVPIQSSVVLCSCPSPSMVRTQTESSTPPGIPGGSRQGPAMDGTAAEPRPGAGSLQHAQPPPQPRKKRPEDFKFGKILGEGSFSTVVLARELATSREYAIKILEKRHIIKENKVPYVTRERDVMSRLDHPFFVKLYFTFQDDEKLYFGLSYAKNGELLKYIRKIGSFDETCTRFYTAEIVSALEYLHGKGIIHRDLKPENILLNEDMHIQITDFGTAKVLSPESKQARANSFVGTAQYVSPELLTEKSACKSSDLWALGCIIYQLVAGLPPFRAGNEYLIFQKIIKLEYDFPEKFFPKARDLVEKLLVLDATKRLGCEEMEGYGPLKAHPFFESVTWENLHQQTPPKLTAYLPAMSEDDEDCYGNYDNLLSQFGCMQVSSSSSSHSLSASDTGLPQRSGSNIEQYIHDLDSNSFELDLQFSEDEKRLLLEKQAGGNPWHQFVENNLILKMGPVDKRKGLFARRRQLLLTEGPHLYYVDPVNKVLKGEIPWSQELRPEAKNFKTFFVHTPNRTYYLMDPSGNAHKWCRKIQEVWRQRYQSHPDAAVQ

PC-3 [8] = assay: Reduction in EGFR concentration in human PC3 cells after 24 hrs by Western blot analysis; assay type: functional, cell-based
Method in brief: (§3)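 PC-3 versus stable PC-3/CA-ILK, or SKBR3 versus transient SKBR3/CA-ILK (electroporation, used 48 h after), treated 24 h in 5% FBS medium; immunoblotting with ECL; representative of three experiments.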

SK-BR-3 [9] = assay: Reduction in EGFR concentration in human SKBR3 cells expressing constitutively active ILK after 24 hrs by Western blot analysis; assay type: functional, cell-based; method in brief: as §3
[10] = molecular target: 3-phosphoinositide-dependent protein kinase 1 (Homo sapiens) (UniProt O15530); assay: Inhibition of PDK1 at 5 uM assessed as remaining activity
PC-3 [11] = assay: Induction of apoptosis in human PC3 cells up to 2 uM after 48 hrs by flow cytometry; assay type: functional, cell-based
PC-3 [12] = assay: Induction of apoptosis in human PC3 cells assessed as late apoptotic cells at 1 uM by annexin V/PI staining (reference value: 9.8%); assay type: functional
[13] = molecular target: T2, Scaffold protein ILK (Homo sapiens) (UniProt Q13418); assay: Inhibition of ILK in human PC3 cells assessed as decrease in MLC phosphorylation by Western blot analysis; assay type: cell-based; conditions: PC-3
T2 sequence (whole entry): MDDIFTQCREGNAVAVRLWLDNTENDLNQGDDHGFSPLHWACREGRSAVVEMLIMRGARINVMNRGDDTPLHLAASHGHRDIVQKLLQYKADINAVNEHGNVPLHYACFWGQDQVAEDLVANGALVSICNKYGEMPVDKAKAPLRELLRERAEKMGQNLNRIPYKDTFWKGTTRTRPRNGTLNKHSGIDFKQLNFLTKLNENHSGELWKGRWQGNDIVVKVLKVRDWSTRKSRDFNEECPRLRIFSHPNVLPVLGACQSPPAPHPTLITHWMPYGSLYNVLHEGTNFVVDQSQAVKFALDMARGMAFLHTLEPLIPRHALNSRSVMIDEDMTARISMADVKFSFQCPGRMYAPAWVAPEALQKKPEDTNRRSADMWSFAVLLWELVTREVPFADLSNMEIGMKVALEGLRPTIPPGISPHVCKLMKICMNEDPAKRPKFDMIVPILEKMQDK
Method in brief: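 PC-3 and MDA-MB-231 cells exposed 24 h in 5% FBS medium across a concentration series. Phospho-GSK3β (Ser9) and phospho-MLC (Thr18/Ser19) detected by immunoblot: SDS lysis, primary 1:1000 at 4°C for 2 h, HRP secondary, ECL. Representative of three experiments.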

LNCaP = assay: Antiproliferative activity against human LNCAP cells assessed as suppression of cell viability by MTT assay; assay type: functional, cell-based
Method in brief: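 Cancer lines seeded 5000/well and nonmalignant PrEC/MEC 8000/well in 10% FBS, 24 h before treatment. Compound exposure 24 h in 5% FBS medium, 0.1% final DMSO. MTT (0.25 mg/mL) for 1 h at 37°C, dye solubilized in DMSO, absorbance read at 570 nm. Mean ± SD, n = 6.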

[14] = molecular target: Tyrosine-protein kinase ZAP-70 (Homo sapiens) (UniProt P43403); assay: Inhibition of ZAP70 at 5 uM assessed as remaining activity
Mus musculus = assay: Toxicity in nude mouse assessed as weight loss at 50 mg/kg, po administered for 35 days; assay type: organism-based; design: dose 50 mg/kg, route oral; conditions: in vivo, 840 h
Method in brief: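 Male NCr nude mice bearing s.c. PC-3 tumors, dosed once daily by oral gavage in 0.5% methylcellulose/0.1% Tween 80 vehicle, 10 μL/g, for 35 days; body weight recorded weekly.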

PC-3 [15] = assay: Reduction in EGFR mRNA expression in human PC3 cells after 24 hrs by RT-PCR analysis; assay type: functional, cell-based; method in brief: as §1
SK-BR-3 [16] = assay: Reduction in EGFR mRNA expression in human SKBR3 cells expressing constitutively active ILK after 24 hrs by RT-PCR analysis; assay type: functional, cell-based; method in brief: as §1

Sequence of Tyrosine-protein kinase ZAP-70 (Homo sapiens) (P43403 whole entry): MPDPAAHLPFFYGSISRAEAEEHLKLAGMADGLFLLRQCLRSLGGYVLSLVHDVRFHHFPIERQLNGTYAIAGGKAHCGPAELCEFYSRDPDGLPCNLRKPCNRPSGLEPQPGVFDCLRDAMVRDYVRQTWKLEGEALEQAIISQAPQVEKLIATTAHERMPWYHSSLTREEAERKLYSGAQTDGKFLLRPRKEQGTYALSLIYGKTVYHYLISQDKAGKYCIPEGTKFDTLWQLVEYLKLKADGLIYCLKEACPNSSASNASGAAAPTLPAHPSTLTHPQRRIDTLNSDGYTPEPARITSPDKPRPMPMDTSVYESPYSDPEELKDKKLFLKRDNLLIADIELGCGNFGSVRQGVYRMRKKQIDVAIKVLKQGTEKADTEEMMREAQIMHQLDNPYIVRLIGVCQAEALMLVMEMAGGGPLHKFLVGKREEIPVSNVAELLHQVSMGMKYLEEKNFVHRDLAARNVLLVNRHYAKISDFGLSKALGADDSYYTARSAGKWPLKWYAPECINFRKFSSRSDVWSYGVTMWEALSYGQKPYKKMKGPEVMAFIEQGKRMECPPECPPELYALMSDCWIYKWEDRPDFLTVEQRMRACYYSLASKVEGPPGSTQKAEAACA
Sequence of Inhibitor of nuclear factor kappa-B kinase subunit beta (Homo sapiens) (O14920 whole entry): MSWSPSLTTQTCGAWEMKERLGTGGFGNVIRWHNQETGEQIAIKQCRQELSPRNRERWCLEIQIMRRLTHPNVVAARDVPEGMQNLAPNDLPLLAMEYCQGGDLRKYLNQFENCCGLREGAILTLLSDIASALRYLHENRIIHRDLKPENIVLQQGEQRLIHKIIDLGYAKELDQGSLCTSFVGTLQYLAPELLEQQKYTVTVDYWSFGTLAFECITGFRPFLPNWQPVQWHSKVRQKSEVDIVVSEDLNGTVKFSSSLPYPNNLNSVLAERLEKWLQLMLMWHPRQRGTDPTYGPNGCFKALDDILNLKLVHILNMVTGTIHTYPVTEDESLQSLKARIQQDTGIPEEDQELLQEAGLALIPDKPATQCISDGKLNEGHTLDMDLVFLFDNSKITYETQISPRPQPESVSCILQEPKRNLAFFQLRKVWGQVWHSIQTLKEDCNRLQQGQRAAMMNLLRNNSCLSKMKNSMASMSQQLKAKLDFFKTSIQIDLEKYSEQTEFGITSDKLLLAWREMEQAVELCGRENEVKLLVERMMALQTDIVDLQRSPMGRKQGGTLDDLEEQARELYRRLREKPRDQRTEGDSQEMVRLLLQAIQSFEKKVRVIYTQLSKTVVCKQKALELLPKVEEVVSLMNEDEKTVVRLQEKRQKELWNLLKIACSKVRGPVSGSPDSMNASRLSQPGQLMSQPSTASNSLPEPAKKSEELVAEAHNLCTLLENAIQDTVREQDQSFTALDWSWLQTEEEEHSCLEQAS
Sequence of Rapamycin-insensitive companion of mTOR (Homo sapiens) (Q6R327 whole entry): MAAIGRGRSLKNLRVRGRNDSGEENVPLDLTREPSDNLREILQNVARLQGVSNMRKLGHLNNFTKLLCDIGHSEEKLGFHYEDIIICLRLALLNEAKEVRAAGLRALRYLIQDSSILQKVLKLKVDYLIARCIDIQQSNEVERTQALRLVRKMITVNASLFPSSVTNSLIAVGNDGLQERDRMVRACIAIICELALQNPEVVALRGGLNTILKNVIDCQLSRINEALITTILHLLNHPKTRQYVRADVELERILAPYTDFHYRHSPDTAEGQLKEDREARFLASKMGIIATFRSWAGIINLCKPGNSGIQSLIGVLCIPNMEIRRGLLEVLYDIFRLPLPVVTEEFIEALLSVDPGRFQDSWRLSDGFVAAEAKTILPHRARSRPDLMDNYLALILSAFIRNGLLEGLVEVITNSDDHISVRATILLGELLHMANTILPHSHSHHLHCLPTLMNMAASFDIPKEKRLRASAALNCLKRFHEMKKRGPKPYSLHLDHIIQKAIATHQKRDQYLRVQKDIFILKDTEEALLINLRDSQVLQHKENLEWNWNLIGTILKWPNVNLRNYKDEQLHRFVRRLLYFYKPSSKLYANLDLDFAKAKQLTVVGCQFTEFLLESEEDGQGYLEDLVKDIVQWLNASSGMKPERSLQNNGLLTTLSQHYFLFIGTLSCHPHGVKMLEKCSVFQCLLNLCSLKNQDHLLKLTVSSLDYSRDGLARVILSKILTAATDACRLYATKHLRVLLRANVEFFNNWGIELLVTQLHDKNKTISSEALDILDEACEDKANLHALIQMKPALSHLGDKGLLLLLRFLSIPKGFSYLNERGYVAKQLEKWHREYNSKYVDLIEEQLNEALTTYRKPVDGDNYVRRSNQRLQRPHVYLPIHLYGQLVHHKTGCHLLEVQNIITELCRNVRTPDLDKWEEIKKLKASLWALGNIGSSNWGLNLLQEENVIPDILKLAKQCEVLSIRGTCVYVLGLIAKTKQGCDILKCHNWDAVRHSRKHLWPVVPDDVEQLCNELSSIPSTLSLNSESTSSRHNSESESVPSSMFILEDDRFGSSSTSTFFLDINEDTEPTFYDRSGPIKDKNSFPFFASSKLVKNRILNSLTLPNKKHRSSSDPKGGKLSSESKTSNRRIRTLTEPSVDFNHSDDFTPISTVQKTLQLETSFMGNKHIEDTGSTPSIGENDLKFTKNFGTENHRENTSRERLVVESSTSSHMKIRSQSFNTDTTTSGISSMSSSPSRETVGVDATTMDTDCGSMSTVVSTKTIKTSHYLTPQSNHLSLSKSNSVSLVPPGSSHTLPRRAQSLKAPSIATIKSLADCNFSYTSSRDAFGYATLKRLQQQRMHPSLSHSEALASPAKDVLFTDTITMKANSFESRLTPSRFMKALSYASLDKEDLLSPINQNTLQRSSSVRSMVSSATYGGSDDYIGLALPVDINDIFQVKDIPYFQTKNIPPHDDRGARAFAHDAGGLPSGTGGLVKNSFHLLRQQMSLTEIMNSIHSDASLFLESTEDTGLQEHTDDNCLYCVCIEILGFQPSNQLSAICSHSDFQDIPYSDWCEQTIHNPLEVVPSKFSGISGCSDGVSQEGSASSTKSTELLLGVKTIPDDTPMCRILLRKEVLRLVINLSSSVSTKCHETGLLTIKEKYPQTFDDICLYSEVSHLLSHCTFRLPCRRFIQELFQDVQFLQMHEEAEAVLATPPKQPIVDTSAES

For `CNC(=O)CCc1cc(-c2ccc(-c3ccc(C(F)(F)F)cc3)cc2)n(-c2ccc(N3CCNCC3)cc2)n1`, the Activity (PC-3 [1]) was 25.2%, the Activity (SK-BR-3 [2]) was “Dose-dependent effect” and the inhibition [3] was “Dose-dependent effect”. For the same compound, the Activity [4] was 102%, the Activity (PC-3 [5]) was “inactive” and the inhibition [6] was “inactive”. For the same compound, the inhibition [7] was “inactive”, the Activity (PC-3 [8]) was “Dose-dependent effect” and the Activity (SK-BR-3 [9]) was “inactive”. The Activity [10] was 94%, the Activity (PC-3 [11]) was “inactive” and the Activity (PC-3 [12]) was 10.1%. The inhibition [13] was “Active”, the pIC50 (LNCaP) was 5.80 and the Activity [14] was 104%. For the same compound, the Activity (Mus musculus) was “Non-toxic”, the Activity (PC-3 [15]) was “Dose-dependent effect” and the Activity (SK-BR-3 [16]) was “inactive”.
